Data on one compound can be found in ChEMBL document CHEMBL4828720, “Macrocyclic Immunoproteasome Inhibitors as a Potential Therapy for Alzheimer's Disease” (J Med Chem, 2021).

Data set [1] in a line: Effect on RPE structural integrity in ICR mouse by immunostaining based confocal microscopic analysis. It is filed as ADME. The procedure, abridged:
(§1)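 RPE collected after behavioral testing from treated Tg2576 mice and from age-matched non-transgenic ICR mice. Eyecups dissected in ice-cold PBS and retina removed. Tissue permeabilized with 0.2% Triton X-100 for 15 min, blocked with 3% BSA, then anti-β-catenin (1:100) overnight at 4 °C. Alexa 555 secondary 2 h, imaged by confocal microscopy.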

The target of data set [2] is T1, Proteasome subunit beta type-9 (Homo sapiens, UniProt P28065).
T1 sequence (P28065 whole entry): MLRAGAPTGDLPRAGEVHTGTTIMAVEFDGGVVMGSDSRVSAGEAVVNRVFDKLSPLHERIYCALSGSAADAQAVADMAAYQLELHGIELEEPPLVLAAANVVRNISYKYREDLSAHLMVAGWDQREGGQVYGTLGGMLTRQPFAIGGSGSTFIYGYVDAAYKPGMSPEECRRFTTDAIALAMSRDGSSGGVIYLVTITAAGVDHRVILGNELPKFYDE
In words: Inhibition of human 20S proteasome LMP2 using Ac-PAL-AMC as fluorogenic substrate measured every minute for 1 hr by fluorescence assay. In outline: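 Preincubated 1 h with inhibitor at 3-10,000 nM (8 concentrations). Substrates at 100 μM: Ac-PAL-AMC (LMP2), Ac-nLPnLD-AMC (Y), Ac-ANW-AMC (LMP7). Ac-WLA-AMC (X) at 20 μM. AMC fluorescence (360/460 nm) read each minute for 1 h; 3 replicates.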

The nature of data set [3]: Inhibition of human 20S proteasome X using Ac-WLA-AMC as fluorogenic substrate measured every minute for 1 hr by fluorescence assay. The procedure, abridged:
(§2)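 Purified human 20S constitutive or immunoproteasome, 50 ng in 20 mM Tris-HCl, 0.5 mM EDTA, 0.035% SDS, pH 8.0. Preincubated 1 h with inhibitor at 3-10,000 nM (8 concentrations). Substrates at 100 μM: Ac-PAL-AMC (LMP2), Ac-nLPnLD-AMC (Y), Ac-ANW-AMC (LMP7). Ac-WLA-AMC (X) at 20 μM. AMC fluorescence (360/460 nm) read each minute for 1 h; 3 replicates.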

Data set [4] has as its target T2, Proteasome subunit beta type-8 (Homo sapiens, UniProt P28062).
T2 sequence (P28062 whole entry): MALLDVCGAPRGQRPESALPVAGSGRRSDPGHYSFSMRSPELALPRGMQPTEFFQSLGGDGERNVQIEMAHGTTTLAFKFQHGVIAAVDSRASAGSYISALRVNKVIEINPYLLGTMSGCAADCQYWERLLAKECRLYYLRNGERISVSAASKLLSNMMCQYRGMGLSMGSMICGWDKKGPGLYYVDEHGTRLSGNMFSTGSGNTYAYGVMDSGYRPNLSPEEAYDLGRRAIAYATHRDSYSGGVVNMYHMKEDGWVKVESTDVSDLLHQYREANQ
In words: Inhibition of human 20S proteasome LMP7 using Ac-ANW-AMC as fluorogenic substrate measured every minute for 1 hr by fluorescence assay. The procedure, abridged: as §2

Data set [5] in a line: Metabolic stability in ICR mouse liver homogenate at 1 uM measured upto 20 mins by LC-MS/MS analysis. Format: ADME, tissue-based. The following applies: tissue homogenate. In outline: (§3)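 Tissues from male ICR mice, 7 weeks old. Heparinized (25 IU/mL) whole blood, or liver homogenized in ice-cold PBS, prewarmed to 37 °C and spiked to a final 1 μM. Samples taken at 0, 10 and 30 min (blood) or 0, 10 and 20 min (liver). […] Remaining drug quantified by C18 LC-MS/MS.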

For data set [6], the system named is Mus musculus. In words: Cognitive enhancing effect in Tg2576 mouse assessed as latency to enter dark compartment at 10 mg/kg, iv administered twice weekly and measured on 7 and 8 days by step-through passive avoidance test. Format: functional, organism-based. The following applies: time 7-8 day. The procedure, abridged: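 Tg2576 mice (9-month-old), 10 mg/kg twice weekly for 3 weeks. Step-through passive avoidance run 48 h after the probe test. Learning trial: 0.45 mA, 3 s shock on entering the dark room. Testing trial 24 h later (day 8) without shock, timed as latency to re-enter the dark chamber from the lighted compartment. n=5; Student's t-test.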

For data set [7], the target named is T3, Proteasome subunit beta type-9 (Homo sapiens) (UniProt P28065).
T3 sequence (whole entry): T1 sequence (P28065 whole entry)
The experiment in a line: Inhibition of human 20S proteasome LMP2 activity in human NCI/ADR-RES cells overexpressing ABCB1 using Ac-PAL-AMC as fluorogenic substrate incubated for 72 hrs in presence and absence of verapamil by fluorescence assay. Format: cell-based.

In data set [8] the target is T1, Proteasome subunit beta type-9. The experiment in a line: Inhibition of human 20S proteasome LMP2 activity in human RPMI-8226 cells overexpressing ABCB1 using Ac-PAL-AMC as fluorogenic substrate incubated for 72 hrs by fluorescence assay. Format: cell-based.
In data set [9] the test system is Proteasome subunit beta type-9 (Canis lupus familiaris). In words: Inhibition of canine 20S proteasome LMP2 activity in MDCK-II cells overexpressing ABCG2 using Ac-PAL-AMC as fluorogenic substrate by fluorescence assay.
For data set [10] the test system is unchanged. The experiment in a line: Inhibition of canine 20S proteasome LMP2 activity in MDCK-II cells using Ac-PAL-AMC as fluorogenic substrate by fluorescence assay.
Data set [11] concerns the target T1, Proteasome subunit beta type-9. The experiment in a line: Inhibition of human 20S proteasome LMP2 activity in human RPMI-8226 cells using Ac-PAL-AMC as fluorogenic substrate incubated for 72 hrs by fluorescence assay. It is filed as cell-based.
For the next data set, the species on record is Homo sapiens. The experiment in a line: Selectivity index, ratio of IC50 for inhibition of human 20S proteasome LMP2 activity in human RPMI-8226 cells overexpressing ABCB1 to IC50 for inhibition of human 20S proteasome LMP2 activity in human RPMI-8226 cells. It is filed as cell-based. The procedure, abridged:
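Carfilzomib-resistant RPMI 8226/ABCB1 line, kept drug-free for two weeks, alongside parental RPMI 8226. Cells exposed to varying inhibitor concentrations for 72 h, n=3 per concentration. Lysates (5 μg protein, pH 8.0 Tris/EDTA/0.035% SDS buffer) read with 100 μM Ac-PAL-AMC at ex 360/em 460 nm every minute for 1 h. IC50 from curve fitting, mean ± SD.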

A short description of data set [12]: Metabolic stability in ICR mouse whole blood at 1 uM measured upto 30 mins by LC-MS/MS analysis. Conditions: 0.5 h. It is filed as ADME, tissue-based. In outline:
as §3

Data set [13] has as its target Proteasome subunit beta type-9 (Mus musculus) (UniProt P28076). The experiment in a line: Inhibition of LMP2 in mouse BV-2 cells.
Data set [14] in a line: Toxicity in Tg2576 mouse. The following applies: in vivo.
Data set [15] has as its system Mus musculus. In words: In vivo inhibition of immunoproteasome in Tg2576 mouse assessed as reduction in serum IL-1alpha level at 10 mg/kg, iv administered twice weekly for 3 weeks by ELISA. It is filed as functional, organism-based. The procedure, abridged:
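Serum from Tg2576 mice dosed at 10 mg/kg twice weekly for 3 weeks, diluted 1:5. IL-1α sandwich ELISA: samples and standards 2 h at room temperature, detection antibody 1 h, avidin-HRP 30 min. Stopped with 2N H2SO4 and read at 450 nm against a standard curve of seven twofold dilutions. n=3.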
Background: An ELISA detects its analyte on a solid surface through an enzyme-linked reagent.

The species entered for data set [16] is Mus musculus. In words: Protection against inflammation-triggered RPE degeneration in Tg2576 mouse by immunostaining based confocal microscopic analysis. It is filed as functional, organism-based. In outline:
as §1

The structures appear in SMILES notation. Activity calls are given as the source filed them. The calls are words filed in the database; no cut-off is given here.

Sequence of Proteasome subunit beta type-9 (Mus musculus) (P28076 whole entry, looked up): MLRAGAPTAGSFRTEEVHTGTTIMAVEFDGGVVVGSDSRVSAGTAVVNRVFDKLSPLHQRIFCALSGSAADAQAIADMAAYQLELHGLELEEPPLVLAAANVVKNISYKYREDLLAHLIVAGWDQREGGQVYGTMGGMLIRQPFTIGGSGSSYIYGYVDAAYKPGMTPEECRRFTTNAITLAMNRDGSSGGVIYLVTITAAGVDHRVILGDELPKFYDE

For `C[C@]1(C(=O)[C@H](Cc2ccccc2)NC(=O)[C@@H]2Cc3ccc(cc3)OCCCCCCCC(=O)N3CCC[C@H]3C(=O)N2)CO1`, the Activity result in [1] and in data set [14] was “Non-Toxic” each time. Moreover, the half-inhibitory concentration (IC50) in [2] was found to be 184 nM; in data set [3], 4640 nM; in [4], 399 nM; in data set [8], 106 nM; in [11], 32.7 nM. The Stability result in [5] and in data set [12] was “Stable” in each case. The result in the data set with Mus musculus [6] and in the data set listed under Mus musculus [16] was Active. Moreover, the inhibition entry (in data set [7]; in data set [9]; in [10]; in [13]; in the data set with Mus musculus [15]) was “Active” throughout. The Ratio IC50 in the data set listed under Homo sapiens was found to be 3.3.

By IC50 is commonly meant the concentration needed to halve the response being measured.
